Assay results taken from ChEMBL document CHEMBL5034022, “Pharmacophore-Based Design of Phenyl-[hydroxycyclohexyl] Cycloalkyl-Carboxamide Mitofusin Activators with Improved Neuronal Activity” (J Med Chem, 2021).
Each block holds one compound with its values, some of them ahead of it.

Legend:
[1] = Plasma protein binding in human assessed as bound fraction at 2 uM incubated for 120 mins by equilibrium dialysis method; type: ADME, cell-free; conditions: read-out: PPB (converted)
[2] = Plasma protein binding in mouse assessed as bound fraction at 2 uM measured after 120 mins by equilibrium dialysis method; type: ADME, cell-free; conditions: read-out: PPB (converted)
[3] = Activation of Mitofusin in MFN2 deficient mouse MEF cells assessed as mitochondria elongation
[4] = Tmax in non-fasted CD-1 mouse left sciatic nerve at 50 mg/kg, po by HPLC analysis; type: ADME, organism-based
Summary of the method: (§1)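 Oral gavage 50 mg/kg (5 mg/mL in 10%DMSO/90%(30%HP-b-CD)) to non-fasted 7-9 week male CD-1 mice; brain, spinal cord and sciatic nerve homogenized in water, diluted in control mouse plasma, ACN precipitation with warfarin internal standard, HPLC; non-compartmental time-concentration analysis; 3 mice per condition.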

[5] = MRT (0 to infinity) in overnight fasted CD-1 mouse total plasma at 50 mg/kg, po by HPLC analysis; type: ADME, organism-based
Summary of the method: (§2)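 Overnight-fasted 7-9 week male CD-1 mice, food returned 4 h post-dose, given 50 mg/kg by oral gavage (5 mg/mL in 30% SBE-β-CD); plasma and brain (homogenized in MeOH/15 mM PBS) quenched with ACN internal-standard mix, HPLC; free levels calculated from mouse plasma and brain protein binding; mean ± SEM, 3 mice per time point.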

[6] = Tmax in non-fasted CD-1 mouse spinal cord at 50 mg/kg, po by HPLC analysis; type: ADME, organism-based; summary of the method: as §1
[7] = MRT (0 to infinity) in overnight fasted CD-1 mouse total brain at 50 mg/kg, po by HPLC analysis; type: ADME, organism-based; summary of the method: as §2
[8] = Tmax in non-fasted CD-1 mouse brain at 50 mg/kg, po by HPLC analysis; type: ADME, organism-based; summary of the method: as §1
[9] = Tmax in non-fasted CD-1 mouse right sciatic nerve at 50 mg/kg, po by HPLC analysis; type: ADME, organism-based; summary of the method: as §1
[10] = Volume of distribution at steady state in CD-1 mouse at 10 mg/kg, iv administered as single dose by HPLC analysis; type: ADME, organism-based; conditions: in vivo, read-out: Vdss
Summary of the method: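 Single 10 mg/kg IV dose of enantiomeric mixture in 10%DMSO/90%(30%HP-b-CD) to 7-9 week male CD-1 mice; plasma collected over time, proteins precipitated with ACN containing warfarin internal standard, analysed by HPLC; non-compartmental analysis; mean ± SEM, 3 mice per condition.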

fraction unbound at 2 h, 2 µM [1]: 0.0075
fraction unbound at 2 h, 2 µM [2]: 0.012
EC50 [3]: 15.3 nM
Compound: O=C(N[C@H]1CC[C@H](O)CC1)C1CCC(CCCc2ccccc2)C1 (some centres not stated)

Tmax [4]: 30 min
MRT inf [5]: 115 min
Tmax [6]: 30 min
MRT inf [7]: 119 min
Tmax [8]: 30 min
Tmax [9]: 30 min
Compound: O=C(N[C@H]1CC[C@H](O)CC1)[C@@H]1C[C@H]1CCCc1ccccc1

MRT inf [5]: 60.6 min
MRT inf [7]: 57.5 min
Compound: O=C(CCCCCc1ccccc1)N[C@H]1CC[C@H](O)CC1

Vd [10]: 0.6 L/kg
Compound: O=C(N[C@H]1CC[C@H](O)CC1)C1CC1CCCc1ccccc1 (some centres not stated)
